In ChEMBL document CHEMBL2331224 (J Med Chem, 2013) one finds Activity and Efficacy data, which are given here for one compound.

Active and inactive are the calls of the source. No cut-off for these calls is given here.

For data set [1], the system named is Mus musculus. The data set is described as follows: Toxicity against KKAy mouse assessed as plasma triglyceride level at 10 mg/kg/day, po for 14 days (reference value: 122.4 +/- 11.0 mg/dL). The class given is organism-based. More on the design: route oral. The conditions noted are these: in vivo, 336 h.
Data set [2] concerns the target T1, Retinoic acid receptor RXR-alpha (Homo sapiens) (UniProt P19793).
T1 sequence (whole entry): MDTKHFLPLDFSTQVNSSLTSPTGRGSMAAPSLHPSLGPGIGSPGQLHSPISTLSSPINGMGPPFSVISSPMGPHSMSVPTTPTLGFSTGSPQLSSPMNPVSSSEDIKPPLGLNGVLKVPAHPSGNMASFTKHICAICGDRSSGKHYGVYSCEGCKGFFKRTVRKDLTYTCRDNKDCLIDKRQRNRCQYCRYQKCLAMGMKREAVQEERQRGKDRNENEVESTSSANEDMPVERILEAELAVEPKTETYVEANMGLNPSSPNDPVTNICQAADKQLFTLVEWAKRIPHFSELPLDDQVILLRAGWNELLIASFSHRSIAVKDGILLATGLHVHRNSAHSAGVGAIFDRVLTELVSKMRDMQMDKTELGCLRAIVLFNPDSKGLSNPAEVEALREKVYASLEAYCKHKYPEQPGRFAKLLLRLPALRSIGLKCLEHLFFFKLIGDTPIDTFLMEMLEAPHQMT
The data set is described as follows: Partial agonist activity at human RXRalpha by luciferase reporter gene assay. The procedure, abridged:
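COS-1 cells transfected with RXRα, luciferase reporter under RXR response element, and SEAP control; cells seeded ~2.0 × 10⁴/well with compound (DMSO below 1%), 18 h at 37 °C, 5% CO₂. Luciferase normalized to SEAP, expressed relative to 1 μM LGD1069 as 100%; EC₅₀ from full dose-response curves; triplicate, three experiments.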

For data set [3], the target named is T2, Retinoic acid receptor gamma (Homo sapiens) (UniProt P13631).
T2 sequence (whole entry): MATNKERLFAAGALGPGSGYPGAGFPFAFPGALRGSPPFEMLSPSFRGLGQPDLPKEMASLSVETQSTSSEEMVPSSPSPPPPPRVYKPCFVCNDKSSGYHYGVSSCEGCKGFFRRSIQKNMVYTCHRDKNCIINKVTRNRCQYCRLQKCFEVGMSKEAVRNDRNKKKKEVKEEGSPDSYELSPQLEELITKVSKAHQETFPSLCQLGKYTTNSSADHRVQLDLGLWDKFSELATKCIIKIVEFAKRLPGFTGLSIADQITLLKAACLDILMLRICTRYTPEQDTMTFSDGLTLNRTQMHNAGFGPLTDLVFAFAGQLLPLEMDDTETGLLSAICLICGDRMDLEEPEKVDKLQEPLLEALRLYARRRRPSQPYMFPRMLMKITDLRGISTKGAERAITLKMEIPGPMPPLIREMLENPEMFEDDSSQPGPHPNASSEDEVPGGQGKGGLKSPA
The data set is described as follows: Transactivation of RARgamma (unknown origin) by luciferase reporter gene assay relative to All-trans retinoic acid.

Data set [4] concerns Rattus norvegicus. The data set is described as follows: Toxicity in Sprague-Dawley rat assessed as enlargement of spleen at 30 mg/kg, po for 28 days. The class given is organism-based. Also noted: dose 30 mg/kg, route oral. Conditions: in vivo, 672 h. The procedure, abridged: (§1)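 Male and female SD rats, four weeks old on arrival, two per cage. Oral 30 mg/kg/day or vehicle (1% ethanol/0.5% CMC in water, 5 mL/kg) for 28 days, body weight recorded daily. After overnight fasting and isoflurane anaesthesia, liver, brain, kidney, spleen and testis were weighed, and serum was collected (2000g, 10 min, 4 °C) for blood chemistry.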

Data set [5] deals with Mus musculus. The data set is described as follows: Toxicity in ICR mouse assessed as change in renal function parameters at 30 mg/kg/day, po for 7 days. The class given is organism-based. The conditions noted are these: in vivo, 168 h. More on the design: route oral. The method in brief: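 Male ICR mice, 6−7 weeks old, four per cage, grouped by body weight. Oral 30 mg/kg or vehicle (1% ethanol/0.5% CMC in water, 10 mL/kg) once daily for 7 days, body weight recorded daily. After overnight fasting, mice were weighed under ether, and liver was removed and weighed. Serum was analysed on a dry-chemistry analyser for TG, TCHO, ALP, CRE, BUN and other markers. n = 7−23, ANOVA.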

The target of data set [6] is Retinoic acid receptor RXR-alpha/oxysterols receptor LXR-alpha (Homo sapiens) (UniProt P19793+Q13133). The data set is described as follows: Transactivation of LXRalpha/RXRalpha (unknown origin) by luciferase reporter gene assay relative to carba-T0901317. The class given is protein-complex assay. The procedure, abridged: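 Heterodimer reporter in COS-1 cells co-transfected with RXRα (0.5 μg), partner receptor (LXRα for line 2, PPARγ for line 3; 0.5 μg), partner response element-luciferase (4.0 μg), and SEAP. Compound (DMSO below 1%) with ~2.0 × 10⁴ cells/well, 18 h, 37 °C; luciferase normalized to SEAP; triplicate, three runs.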
A general note: Reporter assays use an easily measured gene product as a stand-in for the process of interest.

Data set [7] relates to Rattus norvegicus. The data set is described as follows: Toxicity in Sprague-Dawley rat assessed as change in weight of organs at 30 mg/kg, po for 28 days. The class given is organism-based. More on the design: dose 30 mg/kg, route oral. The conditions noted are these: in vivo, 672 h. The method in brief:
as §1

The target in data set [8] is T1, Retinoic acid receptor RXR-alpha (Homo sapiens). The data set is described as follows: Transactivation of RXRalpha (unknown origin) expressed in COS1 cells at 0.1 uM after 18 hrs by luciferase reporter gene assay relative to bexarotene. Conditions: COS-1. The class given is cell-based. The method in brief: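 COS-1 cells in DMEM with 10% FBS at 37 °C, 5% CO2, transfected with RXRα, an RXR-response-element luciferase reporter and a SEAP background vector. Cells were seeded at about 2.0 × 10⁴ per well with compound (DMSO below 1%) for 18 h. Luciferase was normalized to SEAP and expressed relative to 1 μM reference RXR full agonist as 100%. EC50 came from full dose-response curves. Triplicates, at least three experiments.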

As for `Cc1cc2c(cc1-n1c(C(F)(F)F)nc3cc(C(=O)O)ccc31)C(C)(C)CCC2(C)C`, the Activity in the data set with Mus musculus [1] is 185 mg/dL; with Rattus norvegicus [4], “Toxic”; in the data set with Mus musculus [5] it was “Non-toxic”; with Rattus norvegicus [7], “Non-toxic”. In addition, the result in data set [2], in data set [3] and in data set [6] was Active. For the same compound, the Efficacy in data set [8] is 21%.
